From ChEMBL document CHEMBL1138825, “N-phenylphenylglycines as novel corticotropin releasing factor receptor antagonists” (J Med Chem, 2004)

What was measured:
[1] = biological target: T1, Corticotropin-releasing factor receptor 1 (Homo sapiens, UniProt P34998); assay: Binding affinity towards human corticotropin releasing factor (h-CRF1) receptor
T1 sequence (P34998 whole entry): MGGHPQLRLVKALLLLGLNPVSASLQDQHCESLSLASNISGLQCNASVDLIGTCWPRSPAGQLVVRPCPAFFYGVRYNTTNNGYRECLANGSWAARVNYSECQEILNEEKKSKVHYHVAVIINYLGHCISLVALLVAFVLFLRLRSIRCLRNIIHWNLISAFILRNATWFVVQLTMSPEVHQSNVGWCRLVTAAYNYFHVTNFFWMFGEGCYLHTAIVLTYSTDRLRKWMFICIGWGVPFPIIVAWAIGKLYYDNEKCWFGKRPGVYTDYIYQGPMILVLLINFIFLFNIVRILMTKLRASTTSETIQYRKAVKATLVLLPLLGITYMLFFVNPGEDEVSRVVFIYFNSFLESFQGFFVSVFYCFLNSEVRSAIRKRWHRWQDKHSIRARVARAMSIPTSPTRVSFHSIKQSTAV
In short: (§1)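 Ki values were measured in duplicate. If the duplicate Ki values differed by more than 15%, further duplicate runs were done until this criterion was met, and the determinations were averaged. Mean Ki is reported where there was more than one determination. Internal control compounds were run on every plate.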

[2] = biological target: T2, 5-hydroxytryptamine receptor 1A (Homo sapiens, UniProt P08908); assay: Binding affinity of compound towards serotonin 5-hydroxytryptamine 1A receptor; inactive at 10 uM
T2 sequence (P08908 whole entry): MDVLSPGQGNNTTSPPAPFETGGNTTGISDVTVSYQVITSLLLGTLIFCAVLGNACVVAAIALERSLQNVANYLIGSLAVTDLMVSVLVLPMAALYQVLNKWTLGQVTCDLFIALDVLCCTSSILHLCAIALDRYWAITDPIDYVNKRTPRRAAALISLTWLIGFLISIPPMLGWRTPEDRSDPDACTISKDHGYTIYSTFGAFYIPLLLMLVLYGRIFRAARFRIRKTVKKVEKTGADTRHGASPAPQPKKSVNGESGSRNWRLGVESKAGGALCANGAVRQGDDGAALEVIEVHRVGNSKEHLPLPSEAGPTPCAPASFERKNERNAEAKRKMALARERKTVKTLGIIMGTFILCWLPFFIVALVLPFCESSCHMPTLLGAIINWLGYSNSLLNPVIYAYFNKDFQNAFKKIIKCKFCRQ

[3] = biological target: 5-hydroxytryptamine receptor 1B (Homo sapiens, UniProt P28222); assay: Binding affinity of compound towards serotonin 5-hydroxytryptamine 1B receptor; inactive at 10 uM
[4] = biological target: 5-hydroxytryptamine receptor 2A (Homo sapiens, UniProt P28223); assay: Binding affinity of compound towards serotonin 5-hydroxytryptamine 2A receptor; inactive at 10 uM
[5] = biological target: 5-hydroxytryptamine receptor 1D (Homo sapiens, UniProt P28221); assay: Binding affinity of compound towards serotonin 5-hydroxytryptamine 1D receptor; inactive at 10 uM
[6] = biological target: 5-hydroxytryptamine receptor 7 (Homo sapiens, UniProt P34969); assay: Binding affinity of compound towards serotonin 5-hydroxytryptamine 7 receptor; inactive at 10 uM
[7] = biological target: 5-hydroxytryptamine receptor 6 (Homo sapiens, UniProt P50406); assay: Binding affinity of compound towards serotonin 5-hydroxytryptamine 6 receptor; inactive at 10 uM
[8] = Compound was evaluated for total body clearance; assay type: ADME; details: read-out: Activity (converted)
[9] = Compound was evaluated for volume of distribution at steady state; assay type: ADME; details: read-out: Activity
[10] = Compound was evaluated for half-life period; assay type: ADME
In short: (§2)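 Cassette dosing in beagle dogs (n = 2 per route), with each compound given alongside seven others. Oral dose was 1 mg/kg, with sampling at 0, 0.5, 1, 2, 4, 6, 8 and 24 h. Plasma drug levels were measured by LC/MS/MS.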

[11] = Compound was evaluated for oral bioavailability; assay type: ADME, organism-based; details: in vivo, read-out: Bioavailabiility; in short: as §2
[12] = biological target: T1, Corticotropin-releasing factor receptor 1; assay: Binding affinity of compound towards human corticotropin releasing factor (h-CRF1) receptor showed a 2-fold activity in racemic mixture; inactive; in short: as §1
[13] = biological target: T1, Corticotropin-releasing factor receptor 1; assay: Binding affinity of compound towards human Corticotropin releasing factor receptor 1
[14] = biological target: T1, Corticotropin-releasing factor receptor 1; assay: Binding affinity of compound towards human corticotropin releasing factor (h-CRF1) receptor; inactive; in short: as §1
[15] = biological target: T3, Corticotropin-releasing factor receptor 2 (Homo sapiens, UniProt Q13324); assay: Binding affinity of compound towards human Corticotropin releasing factor receptor 2; inactive at 10 uM
T3 sequence (Q13324 whole entry): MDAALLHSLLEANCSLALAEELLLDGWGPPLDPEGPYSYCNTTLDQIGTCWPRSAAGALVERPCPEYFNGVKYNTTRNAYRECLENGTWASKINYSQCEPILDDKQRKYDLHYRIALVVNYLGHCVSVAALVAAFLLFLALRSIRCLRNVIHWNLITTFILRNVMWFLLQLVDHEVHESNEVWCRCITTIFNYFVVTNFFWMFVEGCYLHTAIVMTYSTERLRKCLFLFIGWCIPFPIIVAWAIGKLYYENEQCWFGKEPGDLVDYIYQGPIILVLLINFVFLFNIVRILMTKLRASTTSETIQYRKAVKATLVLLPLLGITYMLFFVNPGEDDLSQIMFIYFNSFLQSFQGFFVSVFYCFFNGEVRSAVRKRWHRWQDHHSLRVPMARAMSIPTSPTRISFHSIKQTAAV

[16] = biological target: T1, Corticotropin-releasing factor receptor 1; assay: Binding affinity of compound towards human corticotropin releasing factor (h-CRF1) receptor showed a 2-fold activity in racemic mixture; in short: as §1

Sequence of 5-hydroxytryptamine receptor 7 (P34969 whole entry): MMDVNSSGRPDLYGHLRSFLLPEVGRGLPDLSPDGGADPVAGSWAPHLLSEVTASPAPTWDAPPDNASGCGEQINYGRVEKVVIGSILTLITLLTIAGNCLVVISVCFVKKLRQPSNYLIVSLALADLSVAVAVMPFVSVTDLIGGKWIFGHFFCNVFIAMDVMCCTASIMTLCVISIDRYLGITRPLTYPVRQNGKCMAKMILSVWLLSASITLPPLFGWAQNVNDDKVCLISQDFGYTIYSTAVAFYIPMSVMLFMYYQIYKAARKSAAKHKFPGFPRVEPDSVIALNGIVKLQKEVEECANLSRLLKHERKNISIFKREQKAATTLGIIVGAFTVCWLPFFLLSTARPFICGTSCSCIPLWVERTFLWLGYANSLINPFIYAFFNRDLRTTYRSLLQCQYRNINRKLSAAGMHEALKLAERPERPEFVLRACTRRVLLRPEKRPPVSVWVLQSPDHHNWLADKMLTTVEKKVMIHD
Sequence of 5-hydroxytryptamine receptor 6 (P50406 whole entry): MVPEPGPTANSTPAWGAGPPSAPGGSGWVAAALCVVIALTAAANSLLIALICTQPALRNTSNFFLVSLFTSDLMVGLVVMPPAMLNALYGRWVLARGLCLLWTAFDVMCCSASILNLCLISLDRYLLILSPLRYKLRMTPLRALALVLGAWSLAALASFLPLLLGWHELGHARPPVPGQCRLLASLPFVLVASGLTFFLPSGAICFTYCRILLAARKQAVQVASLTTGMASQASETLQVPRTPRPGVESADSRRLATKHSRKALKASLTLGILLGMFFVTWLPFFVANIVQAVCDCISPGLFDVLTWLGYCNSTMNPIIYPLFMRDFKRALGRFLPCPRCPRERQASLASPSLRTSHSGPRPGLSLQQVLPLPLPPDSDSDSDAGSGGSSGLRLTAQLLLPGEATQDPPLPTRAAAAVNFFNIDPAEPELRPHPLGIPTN
Sequence of 5-hydroxytryptamine receptor 2A (P28223 whole entry): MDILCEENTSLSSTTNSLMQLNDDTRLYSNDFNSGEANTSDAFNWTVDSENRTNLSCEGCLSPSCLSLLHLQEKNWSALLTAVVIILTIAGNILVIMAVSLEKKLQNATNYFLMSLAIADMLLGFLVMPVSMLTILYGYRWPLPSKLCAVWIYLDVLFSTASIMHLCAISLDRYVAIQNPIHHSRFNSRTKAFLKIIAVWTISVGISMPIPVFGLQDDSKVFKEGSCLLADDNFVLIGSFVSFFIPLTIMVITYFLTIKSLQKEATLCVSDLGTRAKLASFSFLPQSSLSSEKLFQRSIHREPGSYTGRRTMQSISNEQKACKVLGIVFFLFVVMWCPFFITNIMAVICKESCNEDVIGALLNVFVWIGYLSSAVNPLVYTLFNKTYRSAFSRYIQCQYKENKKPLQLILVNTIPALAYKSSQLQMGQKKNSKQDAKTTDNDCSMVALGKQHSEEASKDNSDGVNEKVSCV
Sequence of 5-hydroxytryptamine receptor 1D (P28221 whole entry): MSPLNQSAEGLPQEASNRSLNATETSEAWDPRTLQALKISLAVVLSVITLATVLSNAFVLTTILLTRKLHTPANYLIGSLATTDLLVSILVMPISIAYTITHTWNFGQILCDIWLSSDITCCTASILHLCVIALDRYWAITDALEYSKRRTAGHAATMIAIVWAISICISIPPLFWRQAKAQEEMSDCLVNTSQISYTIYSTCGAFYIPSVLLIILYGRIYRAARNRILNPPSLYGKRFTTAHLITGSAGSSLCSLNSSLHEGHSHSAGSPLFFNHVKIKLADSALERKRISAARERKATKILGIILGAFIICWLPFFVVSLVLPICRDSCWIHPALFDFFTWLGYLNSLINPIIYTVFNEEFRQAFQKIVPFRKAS
Sequence of 5-hydroxytryptamine receptor 1B (P28222 whole entry): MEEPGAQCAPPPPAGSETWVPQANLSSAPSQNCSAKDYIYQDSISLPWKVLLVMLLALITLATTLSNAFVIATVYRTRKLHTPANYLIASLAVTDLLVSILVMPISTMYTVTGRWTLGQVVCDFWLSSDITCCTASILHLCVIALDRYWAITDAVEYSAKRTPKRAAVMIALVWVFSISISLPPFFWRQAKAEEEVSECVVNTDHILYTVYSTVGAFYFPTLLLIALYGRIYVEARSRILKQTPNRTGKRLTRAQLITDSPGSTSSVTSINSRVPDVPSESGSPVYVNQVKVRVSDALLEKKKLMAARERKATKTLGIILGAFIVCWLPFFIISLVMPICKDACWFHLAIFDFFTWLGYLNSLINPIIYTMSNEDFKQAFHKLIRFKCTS

Structure (SMILES)	Ki [1] [nM]	other results
Cc1ccc(NC(C(=O)CCc2ccncc2)c2ccccc2C)c(C(F)(F)F)c1 (stereo not given)	641	
Cc1ccc(NC(C(=O)CCc2cnc[nH]2)c2ccccc2Br)c(Cl)c1 (stereo not given)	> 10000	
Cc1ccc(NC(C(=O)CCc2ccncc2)c2ccccc2C)c(F)c1 (stereo not given)	439	
Cc1ccccc1C(Nc1ccc(Cl)cc1C(F)(F)F)C(=O)CCc1ccncc1 (stereo not given)	469	
Cc1ccccc1[C@@H](Nc1ccc(Cl)cc1Cl)C(=O)CCc1ccncc1	154	Ki [2]: Not Active; Ki [3]: Not Active; Ki [4]: Not Active; Ki [5]: Not Active; Ki [6]: Not Active; Ki [7]: Not Active; clearance [8]: 21.7 mL/min/kg; Vd [9]: 1.8 L/kg; half-life [10]: 1.7 h; bioavailability [11]: 7%
C=Cc1ccccc1C(Nc1ccc(C)cc1Cl)C(=O)CCc1ccncc1 (stereo in doubt; 4)	752	
Cc1ccc(NC(C(=O)CCc2ccncc2)c2ccc(Cl)cc2)c(Cl)c1 (stereo not given)	> 10000	
COc1ccc(C(=O)C(Nc2ccc(Cl)cc2Cl)c2ccccc2C)cc1OC (stereo not given)	> 10000	
Cc1ccc(N[C@H](C(=O)CCc2ccncc2)c2ccccc2Br)c(Cl)c1		Ki [12]: Not Active
Cc1cccc(C)c1C(Nc1ccc(Cl)cc1Cl)C(=O)CCc1ccncc1 (stereo not given)	338	
COc1ccc(C(=O)C(Nc2ccc(Cl)cc2Cl)c2ccccc2C)cc1O (stereo not given)	387	
Cc1ccc(NC(C(=O)CCc2ccncc2)c2ccccc2F)c(Cl)c1 (stereo not given)		Ki [13]: > 10000 nM
Cc1ccc(NC(C(=O)CCc2ccncc2)c2ccccc2C(C)C)c(Cl)c1 (stereo not given)	3300	
CCc1ccccc1C(Nc1ccc(Cl)cc1Cl)C(=O)CCc1ccncc1 (stereo not given)	330	
Cc1ccc(N[C@H](C(=O)CCc2ccncc2)c2ccccc2C)c(Cl)c1		Ki [14]: Not Active
C=Cc1ccccc1C(Nc1ccc(C)cc1Cl)C(=O)CCc1ccncc1 (stereo in doubt; 32)	752	
Cc1ccc(NC(C(=O)CCc2ccncc2)c2ccccc2Br)c(Cl)c1 (stereo not given)		Ki [15]: Not Active; Ki [13]: 1040 nM
COc1cccc(OC)c1C(Nc1ccc(C)cc1Cl)C(=O)CCc1ccncc1 (stereo not given)	> 10000	

Structure (SMILES)	Ki [1] [nM]	other results
O=C(CCc1ccncc1)C(Nc1ccc(Cl)cc1Cl)c1ccccc1C(F)(F)F (stereo not given)	1000	
COc1ccc(OC)c(C(Nc2ccc(C)cc2Cl)C(=O)CCc2ccncc2)c1 (stereo not given)	> 10000	
COc1ccc(C(Nc2ccc(C)cc2Cl)C(=O)CCc2ccncc2)c(OC)c1 (stereo not given)	> 10000	
Cc1cccc(C(Nc2ccc(C)cc2Cl)C(=O)CCc2ccncc2)c1 (stereo not given)	> 10000	
COc1cccc(C(Nc2ccc(C)cc2Cl)C(=O)CCc2ccncc2)c1 (stereo not given)	> 10000	
Cc1ccccc1C(Nc1ccc(Cl)cc1Cl)C(=O)c1cccc(O)c1 (stereo not given)	> 10000	
CC(=O)Nc1cccc(C(=O)C(Nc2ccc(Cl)cc2Cl)c2ccccc2Br)c1 (stereo not given)	514	
Cc1ccc(NC(C(=O)CCc2ccccn2)c2ccccc2Br)c(Cl)c1 (stereo not given)	> 10000	
Cc1ccc(NC(C(=O)CCc2ccc(F)cc2)c2ccccc2Br)c(Cl)c1 (stereo not given)	> 10000	
Cc1cc(F)ccc1C(Nc1ccc(Cl)cc1Cl)C(=O)CCc1ccncc1 (stereo not given)	512	
COc1ccccc1C(Nc1ccc(C)cc1Cl)C(=O)CCc1ccncc1 (stereo not given)	> 10000	
Cc1ccc(C(Nc2ccc(C)cc2Cl)C(=O)CCc2ccncc2)cc1 (stereo not given)	> 10000	
COc1ccc(C(=O)C(Nc2ccc(C)cc2Cl)c2ccccc2Br)cc1O (stereo not given)	1070	
Cc1ccc(N[C@@H](C(=O)CCc2ccncc2)c2ccccc2Br)c(Cl)c1		Ki [16]: 546 nM
Cc1ccc(NC(C(=O)CCc2ccncc2)c2cccc(Cl)c2)c(Cl)c1 (stereo not given)	> 5000	
Cc1ccc(NC(C(=O)CCc2ccncc2)c2ccccc2)c(Cl)c1 (stereo not given)	> 10000	
Cc1ccc(NC(C(=O)CCc2cccnc2)c2ccccc2Br)c(Cl)c1 (stereo not given)	> 10000	

Now from value to compound, other results behind:

Ki [1] [nM]	Structure (SMILES)	other results
204	O=C(CCc1ccncc1)C(Nc1ccc(Cl)cc1Cl)c1ccccc1Br (stereo not given)	
> 10000	CN(c1ccccc1Cl)C(C(=O)CCc1ccncc1)c1ccccc1Br (stereo not given)	
7330	O=C(CCc1ccncc1)C(Nc1ccccc1Cl)c1ccccc1Br (stereo not given)	
922	Cc1ccc(NC(C(=O)CCc2ccncc2)c2ccccc2C)c(Cl)c1 (stereo not given)	
> 10000	Cc1ccc(NC(C(=O)CCc2ccccc2)c2ccccc2Br)c(Cl)c1 (stereo not given)	
244	Cc1ccc(N[C@@H](C(=O)CCc2ccncc2)c2ccccc2C)c(Cl)c1	
> 10000	Cc1ccc(NC(C(=O)Cc2ccncc2)c2ccccc2Br)c(Cl)c1 (stereo not given)	
370	Cc1ccccc1C(Nc1ccc(Cl)cc1Cl)C(=O)CCc1ccncc1 (stereo not given)	
3180	Cc1ccccc1[C@H](Nc1ccc(Cl)cc1Cl)C(=O)CCc1ccncc1	
